Assay results: ChEMBL document CHEMBL1143270, “Identification of amidoheteroaryls as potent inhibitors of mutant (V600E) B-Raf kinase with in vivo activity” (Bioorg Med Chem Lett, 2009)

Legend:
Assay type in all cases: ADME, organism-based
[1] = Half life in Wistar rat at 3 mg/kg, iv and 10 mg/kg, po; settings: in vivo
[2] = Volume of distribution at steady state in Wistar rat at 3 mg/kg, iv and 10 mg/kg, po; settings: in vivo, read-out: Vdss
[3] = Clearance in Wistar rat at 3 mg/kg, iv and 10 mg/kg, po; settings: in vivo
[4] = Bioavailability in Wistar rat at 3 mg/kg, iv and 10 mg/kg, po; settings: in vivo
Summary of the method: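 Male Han Wistar rats. The iv dose was given as a DMA/PEG/saline (40/40/20) solution and the po dose as a 0.1% HPMC suspension.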

COc1cncc(NC(=O)c2cc(NC(=O)c3cccc(C(C)(C)C#N)c3)ccc2C)c1
half-life [1]: 30 min
Vd [2]: 1.7 L/kg
clearance [3]: 56 mL/min/kg

CNc1ccc(NC(=O)c2cc(NC(=O)c3cccc(C(C)(C)C#N)c3)ccc2C)cn1
bioavailability [4]: 15%
half-life [1]: 36 min
Vd [2]: 1.7 L/kg
clearance [3]: 53.5 mL/min/kg

Cc1ccc(NC(=O)c2cccc(C(C)(C)C#N)c2)cc1C(=O)Nc1cncc(Cl)c1
bioavailability [4]: 45%
half-life [1]: 54 min
Vd [2]: 3.1 L/kg
clearance [3]: 60 mL/min/kg

Cc1ccc(NC(=O)c2cccc(C(C)(C)C#N)c2)cc1C(=O)Nc1cnc(N)c(Cl)c1
bioavailability [4]: 30%
half-life [1]: 60 min
Vd [2]: 0.8 L/kg
clearance [3]: 9.5 mL/min/kg

Nc1ncc(NC(=O)c2cc(NC(=O)c3cccc(C(F)(F)F)c3)ccc2Cl)cc1Cl
bioavailability [4]: 96%
half-life [1]: 84 min
Vd [2]: 1.2 L/kg
clearance [3]: 11 mL/min/kg

Cc1ccc(NC(=O)c2cccc(C(C)(C)C#N)c2)cc1C(=O)Nc1cccnc1
bioavailability [4]: 17%
half-life [1]: 96 min
Vd [2]: 2.5 L/kg
clearance [3]: 42.5 mL/min/kg

CC(=O)Nc1ccc(NC(=O)c2cc(NC(=O)c3cccc(C(C)(C)C#N)c3)ccc2C)cn1
bioavailability [4]: 10%
half-life [1]: 42 min
Vd [2]: 2.7 L/kg
clearance [3]: 64 mL/min/kg

Cc1ccc(NC(=O)c2cc(NC(=O)c3cccc(C(C)(C)C#N)c3)ccc2C)cn1
bioavailability [4]: 73%
half-life [1]: 48 min
Vd [2]: 2.9 L/kg
clearance [3]: 47.5 mL/min/kg

Cc1ccc(NC(=O)c2cccc(C(F)(F)F)c2)cc1C(=O)Nc1cnc(N)c(Cl)c1
bioavailability [4]: 78%
half-life [1]: 96 min
Vd [2]: 1 L/kg
clearance [3]: 8 mL/min/kg

Cc1ccc(NC(=O)c2cccc(C(C)(C)C#N)c2)cc1C(=O)Nc1ccc(N)nc1
half-life [1]: 36 min
Vd [2]: 2.3 L/kg
clearance [3]: 75.5 mL/min/kg

Cc1cncc(NC(=O)c2cc(NC(=O)c3cccc(C(C)(C)C#N)c3)ccc2C)c1
bioavailability [4]: 4%
half-life [1]: 48 min
Vd [2]: 1.4 L/kg
clearance [3]: 32.5 mL/min/kg
